# Results gathered from unrelated publications.
# Each line is one published result; the experiments were not run side by side.
Structure (SMILES),host,sample,route,dose,notes,Cmax
CC(C)N1Cc2cc(C(F)(F)F)ncc2C2=CN=C(NCc3c(F)ccc4c3CCO4)N3C=NC(C1=O)C23 (centres unmarked),male CD-1 mouse,plasma,oral,10 mg/kg,,5070 ng/mL
COc1ccc([C@@]23Oc4cc(OC)cc(OC)c4[C@]2(O)[C@H](O)[C@H](C(=O)N(C)C)[C@H]3c2ccccc2)cc1,mouse,plasma,oral,5 mg/kg,,~0.8 µM
Cc1ccc(NC(=O)c2ccc(CN3CCN(C)CC3)cc2)cc1Nc1nccc(-c2cncc(-c3oncc3C)c2)n1,male C57BL/6 mouse,brain,oral,100 mg/kg/day,,98.1 ng/mL
Cn1cnc2c(F)c(Nc3ccc(Br)cc3Cl)c(C(=O)NOCCO)cc21,nude mouse,liver,oral,5 mg/kg,"single dose, tumour-bearing",1340 ng/g
COc1ccc2nccc(N3CCc4c(cc(Cn5ccnc5)cc4-c4cn(C)nc4C(F)(F)F)C3=O)c2c1,male CD-1 mouse,plasma,oral,50 mg/kg,,8940 ng/mL
CSc1cc(Oc2ccnc3[nH]c(=O)cnc23)ccc1NC(=O)Nc1cc(C(C)(C)C)nn1-c1ccccc1,BALB/c mouse,plasma,intravenous,2 mg/kg,,29.8 µM
Cc1c2c(n(-c3ccc(F)cc3Cl)c1-c1ccc(OS(=O)(=O)CCC(F)(F)F)cc1)CCN(N1CCCCC1)C2=O,mouse,plasma,oral,6 µmol/kg,single dose,0.04 µM
CN1CCN(C(=O)c2cc3c(Nc4ccc(OC(F)(F)F)cc4)ncnc3s2)CC1,male BALB/c mouse,plasma,oral,20 mg/kg,,1090 ng/mL
CNCCN(C)c1cc(C#N)cc(CCc2cc(C)cc(N)n2)c1,male BALB/c mouse,plasma,oral,10 mg/kg,,50.8 ng/mL
CN1CCC[C@H](CN2c3ccccc3Sc3ccccc32)C1.Cl,mouse,plasma,oral,64 mg/kg,single dose,1180 ng/mL
Cc1noc([C@H](Cc2c[nH]cn2)NC(=O)CN(CCCc2ccccc2)CC(=O)O)n1,male C57BL/6 mouse,plasma,intraperitoneal,30 mg/kg,,5800 ng/mL
NC[C@@H]1O[C@H](O[C@H]2[C@@H](O)[C@H](O[C@@H]3[C@@H](O)[C@H](N)C[C@H](N)[C@H]3O[C@H]3O[C@H](CO)[C@@H](O)[C@H](O)[C@H]3N)O[C@@H]2CO)[C@H](N)[C@@H](O)[C@@H]1O,male BALB/c mouse,plasma,oral,500 mg/kg,,690 ng/mL
CN1C(=O)c2ccccc2[S@+]([O-])c2ccc(C(=O)NCCc3cccs3)cc21,male C57BL/6 mouse,plasma,intraperitoneal,30 mg/kg,single dose,8280 ng/mL
CC(C)(C)c1cc(NC(=O)Nc2ccc(Oc3ccnc4[nH]c(=O)cnc34)cc2F)n(-c2ccccc2)n1,BALB/c mouse,plasma,intravenous,2 mg/kg,,38.1 µM
COc1nc(-c2cc(C)c(N[C@@H](C)c3c(F)cc(F)cc3F)nn2)ccc1-n1cnc(C)c1,male CD-1 mouse,plasma,oral,5 mg/kg,single dose,1010 ng/mL
Cc1nc(-c2cnc(NC(C)C)n(C)c2=O)ccc1Oc1ccnc(-c2cnn(C)c2)c1,female mouse,plasma,oral,15 mg/kg,single dose,9360 ng/mL
CCOc1ccc(Cc2cc([C@@H]3O[C@H](CO)[C@@H](O)[C@H](O)[C@H]3O)ccc2Cl)cc1,male C57BL/6 mouse,plasma,oral,1 mg/kg,,207 ng/mL
CC=Cc1ccc(O)c(OC)c1,mouse,brain,intranasal,100 mg/kg,,4340 ng/g
CC(C)(C)c1ccc(O)c(CN(Cc2cc(C(C)(C)C)ccc2O)C2CCC(NC(N)=O)CC2)c1 (centres unmarked),male C57BL/6 mouse,brain,intraperitoneal,25 mg/kg,single dose,1610 ng/g
NC1(C(=O)N[C@@H](CCO)c2ccc(Cl)cc2)CCN(c2ncnc3[nH]ccc23)CC1,male Swiss mouse,plasma,intraperitoneal,25 mg/kg,single dose,~8 µM
NC(=O)c1cc(Oc2ccc(NC(=O)Nc3ccc(Cl)c(C(F)(F)F)c3)c(F)c2)cc[n+]1[O-],mouse,plasma,oral,10 mg/kg,single dose,22.9 ng/mL
FC(F)(F)Oc1ccc(Nc2cc(-c3cn[nH]c3)ncn2)cc1,male BALB/c mouse,plasma,oral,20 mg/kg,,3400 ng/mL
CC(=O)O[C@H]1C(=O)[C@@]2(C)[C@H]([C@H](OC(=O)c3ccccc3)[C@]3(O)C[C@H](OC(=O)[C@H](O)[C@@H](NC(=O)c4ccccc4)c4ccccc4)C(C)=C1C3(C)C)[C@]1(OC(C)=O)CO[C@@H]1C[C@@H]2O,SCID mouse,tumour,intraperitoneal,10 mg/kg,"single dose, tumour-bearing",3700 ng/g
CCc1ccc(Cc2cc([C@@H]3O[C@H](CO)[C@@H](O)[C@H](O)[C@H]3O)cc3c2CCC3)cc1,male C57BL/6 mouse,plasma,oral,3 mg/kg,,1830 ng/mL
CC(C)Oc1c(NC(=O)c2ccc(NC(=O)[C@H](CC(N)=O)NC(=O)c3ccc(NC(=O)c4ccc(C#N)cc4)cc3)cc2)ccc(C(=O)Nc2ccc(C(=O)O)cc2)c1O,male CD-1 mouse,plasma,subcutaneous,5 mg/kg,single dose,129 ng/mL
CN1CCN(C(=O)CN[C@@H]2C[C@H]2c2ccc(OCc3ccccc3)cc2)CC1,mouse,plasma,intraperitoneal,10 mg/kg,,542 ng/mL
Nc1ncc(-c2ccncc2)nc1Nc1ccc2[nH]ccc2c1,male C57BL/6 mouse,plasma,oral,30 mg/kg,,7 µM
CNC(=O)c1cc(OC)cc2c(N3CCc4c(cc(Cn5ccnc5)cc4-c4cn(C)nc4C(F)(F)F)C3=O)ccnc12,male CD-1 mouse,plasma,oral,50 mg/kg,,46100 ng/mL
CNC(=O)[C@H](Cc1c[nH]cn1)NC(=O)CN(CCCc1ccccc1)CC(=O)O,male C57BL/6 mouse,plasma,intraperitoneal,30 mg/kg,,11000 ng/mL
Cc1ccc2cncc(N3CCc4c(cc(Cn5ccnc5)cc4-c4cn(C)nc4C(F)(F)F)C3=O)c2c1,male CD-1 mouse,plasma,oral,10 mg/kg,,2680 ng/mL
COc1nc(-c2cc(C)c(N[C@@H](C)c3ccc(F)cc3)nn2)ccc1-n1cnc(C)c1,male CD-1 mouse,plasma,intravenous,1 mg/kg,single dose,768 ng/mL
O=C(NO)c1ccc(CN(c2cnccn2)c2cnccn2)cc1,male C57BL/6 mouse,plasma,oral,200 mg/kg,"multiple doses, once daily, tumour-bearing",300 ng/mL
CCc1cc(C(=O)NC)c2nccc(N3CCc4c(cc(Cn5ccnc5)cc4-c4cn(C)nc4C(F)(F)F)C3=O)c2c1,male CD-1 mouse,plasma,oral,150 mg/kg,,131000 ng/mL
CCN1CCN(Cc2cc(NC(=O)c3ccc(C)c(-c4ccc5nc(NC(=O)C6CC6)cn5n4)c3)cc(C(F)(F)F)c2)CC1,Swiss mouse,plasma,intraperitoneal,3 mg/kg,,340 ng/mL
OC[C@H]1O[C@@H](c2ccc(Cl)c(Cc3ccc(O[C@H]4CCOC4)cc3)c2)[C@H](O)[C@@H](O)[C@@H]1O,CD-1 mouse,plasma,intravenous,5 mg/kg,,4920 ng/mL
CC[C@H](C)[C@@H]1NC(=O)[C@@](C)(NC(=O)[C@H](CCCNC(=N)N)NC(=O)[C@H](CC(C)C)NC(=O)[C@@H](NC(=O)[C@H](CCC(N)=O)NC(=O)[C@H](CC(C)C)NC(C)=O)[C@@H](C)O)CCCC=CCCC[C@@](C)(C(=O)N[C@@H](CC(C)C)C(=O)N[C@@H](Cc2ccc3ccccc3c2)C(N)=O)NC(=O)[C@H](CCCNC(=N)N)NC(=O)[C@H](CCC(N)=O)NC1=O,male BALB/c mouse,plasma,intravenous,10 mg/kg,,86 µM
C=CC(=O)N1CC2CC(n3nc(-c4ccc(C(=O)Nc5ccccn5)cc4)c4c(N)ncnc43)CC2C1 (centres unmarked),SCID mouse,plasma,oral,5 mg/kg,,429 ng/mL
COc1nc(-c2cc(C)c(N[C@@H](C)c3cc(F)cc(F)c3)nn2)ccc1-n1cnc(C)c1,male CD-1 mouse,plasma,intravenous,1 mg/kg,single dose,699 ng/mL
CC(C)(O)c1cn(-c2ccc(-c3cc(F)c(CO)c(S(C)(=O)=O)c3)cc2)c(C(C)(C)c2cccc(F)c2Cl)n1,male C57BL/6 mouse,serum,oral,10 mg/kg,,1.9 µM
Cc1cc(Nc2ccc(S(F)(F)(F)(F)F)cc2)n2ncnc2n1,male Swiss mouse,plasma,oral,100 mg/kg,single dose,59 µM
CC(C)(O)c1cn(-c2ccc(-c3cccc(S(C)(=O)=O)c3)cc2)c(C(C)(C)c2ccccc2Cl)n1,male C57BL/6 mouse,serum,oral,10 mg/kg,,15 µM
O=C(CCCCCC(=O)NN=Cc1ccc(-c2ccccc2)cc1)NO,C57BL/6 mouse,brain,intraperitoneal,25 mg/kg,single dose,0.06 µM
CS(=O)(=O)CCNCc1ccc(-c2ccc3ncnc(Nc4ccc(OCc5cccc(F)c5)c(Cl)c4)c3c2)o1,nude mouse,plasma,oral,200 mg/kg,single dose,16600 ng/mL
COc1ccc(C(O)COc2ccc(-c3csc(-c4ccc(OCC(O)c5ccc(OC)c(OC)c5)cc4)n3)cc2)cc1OC (centres unmarked),C57BL/6 mouse,plasma,oral,75 mg/kg,,7680 ng/mL
COc1cc2c(Nc3ccc(Cl)c(Cl)c3F)ncnc2cc1OC[C@@H]1C[C@@H]2CN(C)C[C@@H]2C1,FVB mouse,brain,oral,70 mg/kg,single dose,7570 ng/g
CCc1cc(OC)c2nccc(N3CCc4c(cc(Cn5ccnc5)cc4-c4cn(C)nc4C(F)(F)F)C3=O)c2c1,male CD-1 mouse,plasma,oral,150 mg/kg,,35200 ng/mL
C[C@H](NC(=O)C(C)(C)Oc1ccc(C(F)(F)F)cn1)[C@@H](Cc1ccc(Cl)cc1)c1cccc(C#N)c1,mouse,plasma,oral,6 µmol/kg,single dose,0.7 µM
